# According to ChEMBL document CHEMBL1144856, “Design, synthesis, and biological evaluation of 1-(4-sulfamylphenyl)-3-trifluoromethyl-5-indolyl pyrazolines as cyclooxygenase-2 (COX-2) and lipoxygenase (LOX) inhibitors” (Bioorg Med Chem, 2008):
# Columns and labels:
# Ovis aries = species on record: Ovis aries; test: Selectivity ratio of IC50 for ovine COX1 to IC50 for ovine COX2
# Outline: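 Purified hematin-reconstituted ovine COX-1 and COX-2 (six units each) in Tris–HCl 0.1 M pH 8.0, 5 mM EDTA, 2 mM phenol. Enzymes were preincubated 1 h at room temperature with inhibitor in DMSO, then given arachidonic acid for 2 min at 37 °C. PGF2α from SnCl2 reduction of PGH2 was read by EIA. IC50s are means of duplicates; ratio is COX-1 IC50/COX-2 IC50.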
# [1] = biological target: T1, Prostaglandin G/H synthase 1 (Ovis aries, UniProt P05979); test: Inhibition of ovine COX1 by enzyme immuno assay
# T1 sequence (P05979 whole entry): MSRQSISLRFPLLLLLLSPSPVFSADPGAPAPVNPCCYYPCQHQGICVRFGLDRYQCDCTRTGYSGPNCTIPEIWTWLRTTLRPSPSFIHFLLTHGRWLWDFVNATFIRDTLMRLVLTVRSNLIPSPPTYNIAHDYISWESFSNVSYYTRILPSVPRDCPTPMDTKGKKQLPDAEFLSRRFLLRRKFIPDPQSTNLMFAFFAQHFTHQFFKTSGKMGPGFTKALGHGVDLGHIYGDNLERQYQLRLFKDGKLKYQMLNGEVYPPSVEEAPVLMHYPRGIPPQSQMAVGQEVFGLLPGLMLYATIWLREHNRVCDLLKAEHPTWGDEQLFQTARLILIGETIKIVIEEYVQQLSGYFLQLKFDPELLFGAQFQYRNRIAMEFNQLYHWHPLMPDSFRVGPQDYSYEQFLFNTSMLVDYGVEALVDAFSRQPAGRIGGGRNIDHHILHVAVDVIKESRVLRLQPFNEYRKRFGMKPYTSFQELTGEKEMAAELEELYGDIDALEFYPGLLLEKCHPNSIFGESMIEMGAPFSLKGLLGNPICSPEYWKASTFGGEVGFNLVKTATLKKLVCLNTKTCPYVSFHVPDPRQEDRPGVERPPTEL
# Outline: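 Hematin-reconstituted purified ovine COX-1 (six units) in 0.1 M Tris-HCl pH 8.0 with 5 mM EDTA and 2 mM phenol. Pre-incubated 1 h at room temperature with inhibitor in DMSO, then arachidonic acid added for 2 min at 37 °C. PGH2 was reduced with stannous chloride and PGF2α measured by EIA. Run in duplicate; IC50 is the mean of the duplicates.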
# [2] = biological target: T2, Polyunsaturated fatty acid lipoxygenase ALOX15 (Oryctolagus cuniculus) (UniProt P12530); test: Inhibition of LOX15 from rabbit reticulocytes at 10 uM by enzyme immuno assay
# T2 sequence (whole entry): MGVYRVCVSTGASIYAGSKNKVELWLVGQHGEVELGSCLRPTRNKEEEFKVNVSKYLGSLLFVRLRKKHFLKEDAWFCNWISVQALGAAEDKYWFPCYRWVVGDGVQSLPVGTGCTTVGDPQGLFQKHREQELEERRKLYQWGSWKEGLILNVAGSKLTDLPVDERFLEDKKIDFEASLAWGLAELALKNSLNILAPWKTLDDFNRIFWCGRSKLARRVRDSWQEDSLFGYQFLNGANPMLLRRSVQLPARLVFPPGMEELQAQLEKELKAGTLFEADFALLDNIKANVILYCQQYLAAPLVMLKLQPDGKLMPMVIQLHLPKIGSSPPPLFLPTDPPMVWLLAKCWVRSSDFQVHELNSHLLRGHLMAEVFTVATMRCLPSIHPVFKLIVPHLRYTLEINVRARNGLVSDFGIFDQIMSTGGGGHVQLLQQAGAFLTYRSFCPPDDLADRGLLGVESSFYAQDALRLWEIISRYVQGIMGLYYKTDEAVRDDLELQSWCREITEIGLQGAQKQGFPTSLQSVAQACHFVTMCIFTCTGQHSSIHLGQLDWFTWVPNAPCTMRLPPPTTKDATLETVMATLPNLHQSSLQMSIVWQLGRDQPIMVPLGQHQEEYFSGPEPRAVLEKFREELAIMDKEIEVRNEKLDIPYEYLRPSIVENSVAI
# Outline: (§1)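 Run by a contract lab. Enzyme sources: human PBML cells (LOX-5), human platelets (LOX-12), rabbit reticulocytes (LOX-15). Substrates: endogenous arachidonic acid (LOX-5), added arachidonic acid (LOX-12), linoleic acid (LOX-15). Inhibition read as LTB4 (LOX-5), 12-HETE (LOX-12) or 15-HETE (LOX-15), quantified by EIA and spectrophotometrically.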
# [3] = biological target: T3, Polyunsaturated fatty acid 5-lipoxygenase (Homo sapiens) (UniProt P09917); test: Inhibition of LOX5 from human PBML cells at 10 uM by enzyme immuno assay; assay type: cell-based; outline: as §1
# T3 sequence (whole entry): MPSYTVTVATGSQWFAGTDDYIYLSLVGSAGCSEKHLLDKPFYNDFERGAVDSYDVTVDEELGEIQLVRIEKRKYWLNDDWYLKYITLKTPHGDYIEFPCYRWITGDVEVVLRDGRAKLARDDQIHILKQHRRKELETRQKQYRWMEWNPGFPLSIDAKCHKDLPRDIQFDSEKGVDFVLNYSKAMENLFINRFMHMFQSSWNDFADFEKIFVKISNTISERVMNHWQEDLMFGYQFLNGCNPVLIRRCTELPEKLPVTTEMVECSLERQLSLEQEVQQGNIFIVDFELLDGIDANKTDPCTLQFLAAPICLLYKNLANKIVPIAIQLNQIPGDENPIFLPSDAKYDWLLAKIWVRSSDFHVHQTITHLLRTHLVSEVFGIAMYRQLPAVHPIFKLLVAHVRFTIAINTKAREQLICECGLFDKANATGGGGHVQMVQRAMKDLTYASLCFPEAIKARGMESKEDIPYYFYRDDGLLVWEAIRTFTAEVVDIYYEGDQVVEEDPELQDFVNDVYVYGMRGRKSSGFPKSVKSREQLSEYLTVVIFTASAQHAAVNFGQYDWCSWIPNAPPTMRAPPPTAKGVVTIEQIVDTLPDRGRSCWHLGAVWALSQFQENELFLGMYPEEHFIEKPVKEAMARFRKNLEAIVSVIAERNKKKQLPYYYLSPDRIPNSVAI
# [4] = biological target: T4, Polyunsaturated fatty acid lipoxygenase ALOX12 (Homo sapiens) (UniProt P18054); test: Inhibition of LOX12 from human platelets at 10 uM by enzyme immuno assay; outline: as §1
# T4 sequence (whole entry): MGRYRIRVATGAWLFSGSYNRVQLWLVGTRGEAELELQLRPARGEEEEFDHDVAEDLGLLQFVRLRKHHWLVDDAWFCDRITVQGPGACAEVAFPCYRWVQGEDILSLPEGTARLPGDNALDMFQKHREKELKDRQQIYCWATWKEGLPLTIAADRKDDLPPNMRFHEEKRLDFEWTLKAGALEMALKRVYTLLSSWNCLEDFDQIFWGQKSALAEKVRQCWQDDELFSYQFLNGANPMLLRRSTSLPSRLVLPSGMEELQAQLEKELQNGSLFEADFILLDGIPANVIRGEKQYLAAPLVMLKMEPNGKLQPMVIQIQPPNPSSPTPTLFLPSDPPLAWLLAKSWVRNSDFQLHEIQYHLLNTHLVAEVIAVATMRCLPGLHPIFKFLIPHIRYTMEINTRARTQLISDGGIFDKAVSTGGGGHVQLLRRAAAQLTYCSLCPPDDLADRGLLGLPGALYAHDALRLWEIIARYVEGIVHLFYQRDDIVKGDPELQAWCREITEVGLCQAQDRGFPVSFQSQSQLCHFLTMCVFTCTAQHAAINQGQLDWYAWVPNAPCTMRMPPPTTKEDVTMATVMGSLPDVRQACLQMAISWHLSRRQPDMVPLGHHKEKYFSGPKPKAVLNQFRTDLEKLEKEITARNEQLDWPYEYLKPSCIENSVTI
Ratio IC50 (Ovis aries),IC50 [1] [µM],inhibition [2] [%],inhibition [3] [%],inhibition [4] [%],Compound
> 8,,,,,"NS(=O)(=O)c1ccc(N2N=C(C(F)(F)F)CC2c2c[nH]c3ccccc23)cc1 (single isomer, unassigned; enantiomer 2) [listing 1 of 2 here]"
> 17,> 100,,,,Cc1[nH]c2cc(Cl)ccc2c1C1CC(C(F)(F)F)=NN1c1ccc(S(N)(=O)=O)cc1 (configuration not stated)
14,> 100,,,,Nc1ccc2c(C3CC(C(F)(F)F)=NN3c3ccc(S(N)(=O)=O)cc3)c[nH]c2c1 (configuration not stated)
,> 100,,,,"NS(=O)(=O)c1ccc(N2N=C(C(F)(F)F)CC2c2c[nH]c3ccccc23)cc1 (single isomer, unassigned; enantiomer 2) [listing 2 of 2 here]"
0,> 100,,,,Nc1cccc2[nH]cc(C3CC(C(F)(F)F)=NN3c3ccc(S(N)(=O)=O)cc3)c12 (configuration not stated)
0,> 100,36,51,-2,NS(=O)(=O)c1ccc(N2N=C(C(F)(F)F)CC2c2c[nH]c3cc(Cl)ccc23)cc1 (configuration not stated)
> 119,,,,,"NS(=O)(=O)c1ccc(N2N=C(C(F)(F)F)CC2c2c[nH]c3ccccc23)cc1 (single isomer, unassigned; enantiomer 1) [listing 1 of 2 here]"
> 1,,,,,"NS(=O)(=O)c1ccc(N2N=C(C(F)(F)F)CC2c2c[nH]c3c(Cl)cccc23)cc1 (single isomer, unassigned; enantiomer 2) [listing 1 of 2 here]"
,> 100,,,,"NS(=O)(=O)c1ccc(N2N=C(C(F)(F)F)CC2c2c[nH]c3c(Cl)cccc23)cc1 (single isomer, unassigned; enantiomer 1) [listing 1 of 2 here]"
0,> 100,,,,N#Cc1ccc2[nH]cc(C3CC(C(F)(F)F)=NN3c3ccc(S(N)(=O)=O)cc3)c2c1 (configuration not stated)
> 72,,31,41,5,NS(=O)(=O)c1ccc(N2N=C(C(F)(F)F)CC2c2c[nH]c3ccccc23)cc1 (stereo in doubt; 5a) [listing 1 of 2 here]
12,> 100,,,,COc1cccc2[nH]cc(C3CC(C(F)(F)F)=NN3c3ccc(S(N)(=O)=O)cc3)c12 (configuration not stated)
,,22,,7,Cc1ccc(-c2cc(C(F)(F)F)nn2-c2ccc(S(N)(=O)=O)cc2)cc1
0,> 100,,,,NS(=O)(=O)c1ccc(-n2nc(C(F)(F)F)cc2-c2c[nH]c3ccccc23)cc1
,> 100,,,,"NS(=O)(=O)c1ccc(N2N=C(C(F)(F)F)CC2c2c[nH]c3ccccc23)cc1 (single isomer, unassigned; enantiomer 1) [listing 2 of 2 here]"
> 8,> 100,,,,NS(=O)(=O)c1ccc(N2N=C(C(F)(F)F)CC2c2c[nH]c3ccc(F)cc23)cc1 (configuration not stated)

Ratio IC50 (Ovis aries),IC50 [1] [µM],inhibition [2] [%],inhibition [3] [%],inhibition [4] [%],Compound
> 118,> 100,,,,Nc1ccc2[nH]cc(C3CC(C(F)(F)F)=NN3c3ccc(S(N)(=O)=O)cc3)c2c1 (configuration not stated)
> 345,,,,,"NS(=O)(=O)c1ccc(N2N=C(C(F)(F)F)CC2c2c[nH]c3c(Cl)cccc23)cc1 (single isomer, unassigned; enantiomer 1) [listing 2 of 2 here]"
0,> 100,,,,NS(=O)(=O)c1ccc(N2N=C(C(F)(F)F)CC2c2c[nH]c3cc(F)ccc23)cc1 (configuration not stated)
> 23,> 100,,,,NS(=O)(=O)c1ccc(N2N=C(C(F)(F)F)CC2c2c[nH]c3cc(Br)ccc23)cc1 (configuration not stated)
,> 100,,,,NS(=O)(=O)c1ccc(N2N=C(C(F)(F)F)CC2c2c[nH]c3c(Cl)cccc23)cc1 (stereo in doubt; 5f) [listing 1 of 2 here]
,> 100,,,,"NS(=O)(=O)c1ccc(N2N=C(C(F)(F)F)CC2c2c[nH]c3c(Cl)cccc23)cc1 (single isomer, unassigned; enantiomer 2) [listing 2 of 2 here]"
0,> 100,,,,NS(=O)(=O)c1ccc(N2N=C(C(F)(F)F)CC2c2c[nH]c3cc([N+](=O)[O-])ccc23)cc1 (configuration not stated)
> 3,> 100,,,,NS(=O)(=O)c1ccc(N2N=C(C(F)(F)F)CC2c2c[nH]c3ccc(Cl)cc23)cc1 (configuration not stated)
0,> 100,,,,NS(=O)(=O)c1ccc(N2N=C(C(F)(F)F)CC2c2c[nH]c3ccc(C(=O)O)cc23)cc1 (configuration not stated)
2,> 100,,,,NS(=O)(=O)c1ccc(N2N=C(C(F)(F)F)CC2c2c[nH]c3ccc([N+](=O)[O-])cc23)cc1 (configuration not stated)
> 26,,36,94,3,NS(=O)(=O)c1ccc(N2N=C(C(F)(F)F)CC2c2c[nH]c3c(Cl)cccc23)cc1 (stereo in doubt; 5f) [listing 2 of 2 here]
> 42,> 100,,,,Nc1cccc2c(C3CC(C(F)(F)F)=NN3c3ccc(S(N)(=O)=O)cc3)c[nH]c12 (configuration not stated)
,,6,11,-2,CS(=O)(=O)c1ccc(C2=C(c3ccccc3)C(=O)OC2)cc1
0,> 100,,,,N#Cc1ccc2c(C3CC(C(F)(F)F)=NN3c3ccc(S(N)(=O)=O)cc3)c[nH]c2c1 (configuration not stated)
0,> 100,,,,NS(=O)(=O)c1ccc(N2N=C(C(F)(F)F)CC2c2c[nH]c3c([N+](=O)[O-])cccc23)cc1 (configuration not stated)
,> 100,,,,NS(=O)(=O)c1ccc(N2N=C(C(F)(F)F)CC2c2c[nH]c3ccccc23)cc1 (stereo in doubt; 5a) [listing 2 of 2 here]
